Assay results from ChEMBL document CHEMBL1932940, “Xanthohumol induces apoptosis in human malignant glioblastoma cells by increasing reactive oxygen species and activating MAPK pathways” (J Nat Prod, 2011).
Activity calls are given as the source filed them.

Experiments:
[1] = target: Mitogen-activated protein kinase 9 (Homo sapiens) (UniProt P45984); test: Induction of JNK phosphorylation in human T98G cells at 20 uM after 30 to 60 mins for 2 hrs by Western blot analysis; assay type: cell-based
T98G [2] = test: Induction of apoptosis in human T98G cells after 48 hrs by propidium iodide staining-based flow cytometric analysis; assay type: functional, cell-based
Summary of the method: (§1)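 Cells treated 1−50 μM for 24 or 48 h, washed in PBS, resuspended in 0.1% sodium citrate, 0.1% Triton X-100, 50 μg/mL propidium iodide, 30 min at 4 °C in dark. Nuclei analyzed by flow cytometry, DNA on log scale, debris gated out; percent hypodiploid (sub-G1) nuclei reported. Three experiments in triplicate.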

T98G [3] = test: Induction of apoptosis in human T98G cells assessed as decrease in Bcl-2 expression at 20 uM after 48 hrs by Western blot analysis in presence of 5 mM NAC; assay type: functional, cell-based
Summary of the method: (§2)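 T98G exposed to 20 μM for various times (0−48 h), NAC 5 mM where stated. Total lysates, or digitonin-permeabilized cytosolic and mitochondrial fractions (10000g, 15 min, 4 °C) for cytochrome c, blotted for caspase-3, caspase-9, PARP (1:1000), Bcl-2 (1:500), cytochrome c; β-actin loading control; ECL detection. Three experiments.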

T98G [4] = test: Induction of apoptosis in human T98G cells assessed as caspase activation at 20 uM after 24 hrs pretreated with 25 uM pancaspase inhibitor Z-VAD-FMK; assay type: functional, cell-based
Summary of the method: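 T98G pretreated with Z-VAD-FMK (25 μM), then exposed to test agent; apoptotic (hypodiploid) nuclei quantified by propidium iodide flow cytometry. Means ± SEM, three experiments in triplicate.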

U-87 MG [5] = test: Induction of cell cycle arrest in human U87MG cells assessed as accumulation at G0/G1 phase at 1 to 20 uM after 48 hrs by flow cytometric analysis; assay type: functional, cell-based; conditions: U-87MG ATCC
Summary of the method: (§3)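 2 × 10^5 cells per dish exposed 48 h (1−20 μM per legend); harvested, fixed in cold 70% ethanol at −20 °C, stained with propidium iodide plus RNase A (100 U/mL) 30 min at room temperature; percentage in G1, S, G2/M by flow cytometry. Three experiments in triplicate.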

[6] = Cytotoxicity against normal human astrocytes assessed as decrease in cell viability after 48 hrs by MTT assay; assay type: cell-based; conditions: astrocyte
Summary of the method: (§4)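 Cells (T98G, U87-MG, NHA; 3 × 10^4 per well) plated, next day exposed to serial dilutions (1−50 μM) for 48 h at 37 °C, 5% CO2. MTT (5 mg/mL) added for 3 h; crystals solubilized in 50% DMF/20% SDS pH 4.5; OD at 620 nm. Viability = % of DMSO (0.1% final) controls. Means ± SEM, three experiments in triplicate.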

T98G [7] = test: Anticancer activity against human T98G cells assessed as decrease in cell viability at 10 uM after 48 hrs by MTT assay; assay type: functional, cell-based; summary of the method: as §4
T98G [8] = test: Induction of apoptosis in human T98G cells assessed as cleavage PARP protein level at 20 uM after 24 hrs by Western blot analysis in presence of 5 mM NAC; assay type: functional, cell-based; summary of the method: as §2
T98G [9] = test: Induction of apoptosis in human T98G cells assessed as increase in cytosolic cytochrome c release at 20 uM after 8 hrs by Western blot analysis; assay type: functional, cell-based; summary of the method: as §2
T98G [10] = test: Induction of apoptosis in human T98G cells at 20 uM after 48 hrs by flow cytometric analysis pretreated with 5 uM p38 inhibitor SB203580 for 1 hr; assay type: functional, cell-based
Summary of the method: (§5)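 T98G pretreated with PD98059 (20 μM, 30 min), SB203580 (5 μM, 1 h) or SP600125 (5 μM, 1 h), then exposed to 20 μM for 48 h; hypodiploid nuclei quantified by propidium iodide flow cytometry. Means ± SEM, three experiments in triplicate.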

[11] = target: T1, MAP kinase p38 (Homo sapiens) (UniProt O15264+Q15759+Q16539+P53778); test: Induction of p38 phosphorylation in human T98G cells at 20 uM measured after 24 hrs by Western blot analysis; assay type: cell-based
Summary of the method: (§6)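 T98G exposed to 20 μM for 5−120 min or 24 h, with or without 5 mM NAC. Lysates (Tris/deoxycholate/SDS/IGEPAL with protease and phosphatase inhibitors) immunoblotted with anti-p-ERK, ERK1/2 (1:1000), p-p38, p38; ECL detection; phospho signals normalized to total ERK1/2 or p38. Three experiments.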

T98G [12] = test: Induction of apoptosis in human T98G cells assessed as increase in ROS production at 20 uM after 24 hrs by DCFH-DA staining-based flow cytometric analysis; assay type: functional, cell-based
Summary of the method: (§7)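 T98G incubated with 20 μM, with or without 5 mM NAC pretreatment, for 5−120 min or 24 h; washed, resuspended at 2 × 10^5 cells/mL in HBSS with 10 μM DCFH-DA, 20 min at 37 °C; DCF fluorescence read by flow cytometry (FL1), also viewed by fluorescence microscopy.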

T98G [13] = test: Induction of apoptosis in human T98G cells assessed as increase in ROS production at 20 uM measured every 5 mins for 5 to 120 mins by DCFH-DA staining-based flow cytometric analysis; assay type: functional, cell-based; summary of the method: as §7
T98G [14] = test: Induction of apoptosis in human T98G cells assessed as increase in ROS production at 20 uM measured every 5 mins for 5 to 120 mins by DCFH-DA staining-based flow cytometric analysis in presence of 5 mM NAC; assay type: functional, cell-based; summary of the method: as §7
U-87 MG [15] = test: Induction of apoptosis in human U87MG cells at 50 uM after 48 hrs by propidium iodide staining based flow cytometric analysis; assay type: functional, cell-based; conditions: U-87MG ATCC; summary of the method: as §1
T98G [16] = test: Induction of cell cycle arrest in human T98G cells assessed as accumulation at G0/G1 phase at 1 to 20 uM after 48 hrs by flow cytometric analysis; assay type: functional, cell-based; summary of the method: as §3
T98G [17] = test: Induction of apoptosis in human T98G cells assessed as increase in ROS production at 20 uM after 24 hrs by DCFH-DA staining-based flow cytometric analysis in presence of 5 mM NAC; assay type: functional, cell-based; summary of the method: as §7
[18] = target: T2, Mitogen-activated protein kinase; ERK1/ERK2 (Homo sapiens) (UniProt P27361+P28482); test: Induction of Erk1/2 phosphorylation in human T98G cells at 20 uM measured after 24 hrs by Western blot analysis; assay type: cell-based; summary of the method: as §6
T98G [19] = test: Induction of apoptosis in human T98G cells at 20 uM after 48 hrs by flow cytometric analysis pretreated with 20 uM Erk inhibitor PD98059 for 30 mins; assay type: functional; parameters: scale not given: the % may be the effect or the level left; summary of the method: as §5
T98G [20] = test: Induction of apoptosis in human T98G cells assessed as increase in caspase-3 expression level at 20 uM after 24 hrs by Western blot analysis; assay type: functional, cell-based; summary of the method: as §2
[21] = target: T2, Mitogen-activated protein kinase; ERK1/ERK2 (Homo sapiens); test: Induction of Erk1/2 phosphorylation in human T98G cells at 20 uM measured after 24 hrs by Western blot analysis in presence of 5 mM of NAC; assay type: cell-based; summary of the method: as §6
T98G [22] = test: Induction of cell cycle arrest in human T98G cells assessed as accumulation at G2/M phase at 1 to 20 uM after 48 hrs by flow cytometric analysis; assay type: functional, cell-based; summary of the method: as §3
[23] = target: T1, MAP kinase p38 (Homo sapiens); test: Induction of p38 phosphorylation in human T98G cells at 20 uM after 30 to 60 mins for 2 hrs by Western blot analysis; assay type: cell-based; summary of the method: as §6

Measured: Activity

T2 sequence (P27361 whole entry, looked up): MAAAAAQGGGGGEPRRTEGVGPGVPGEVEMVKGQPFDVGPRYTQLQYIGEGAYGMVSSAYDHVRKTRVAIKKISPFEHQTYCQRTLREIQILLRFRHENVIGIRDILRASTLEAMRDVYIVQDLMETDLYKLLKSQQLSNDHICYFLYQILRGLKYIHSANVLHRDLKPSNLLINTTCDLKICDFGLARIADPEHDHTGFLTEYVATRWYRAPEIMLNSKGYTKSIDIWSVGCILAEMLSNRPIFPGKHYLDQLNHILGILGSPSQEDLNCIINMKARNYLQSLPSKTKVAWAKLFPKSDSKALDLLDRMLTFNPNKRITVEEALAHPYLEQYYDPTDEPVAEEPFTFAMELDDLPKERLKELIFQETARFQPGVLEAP
T2 sequence (P28482 whole entry, looked up): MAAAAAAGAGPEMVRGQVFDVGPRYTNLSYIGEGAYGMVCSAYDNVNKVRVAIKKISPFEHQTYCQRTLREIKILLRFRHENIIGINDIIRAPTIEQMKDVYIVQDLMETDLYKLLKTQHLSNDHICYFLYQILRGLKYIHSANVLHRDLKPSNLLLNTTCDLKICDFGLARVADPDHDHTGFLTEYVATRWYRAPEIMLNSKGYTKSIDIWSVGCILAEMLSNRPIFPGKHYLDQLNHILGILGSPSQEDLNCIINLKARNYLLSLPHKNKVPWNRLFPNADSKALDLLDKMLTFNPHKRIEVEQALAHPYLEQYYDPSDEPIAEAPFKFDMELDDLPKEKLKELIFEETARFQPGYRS
Chain of Mitogen-activated protein kinase 9 (Homo sapiens) (P45984 whole entry, looked up): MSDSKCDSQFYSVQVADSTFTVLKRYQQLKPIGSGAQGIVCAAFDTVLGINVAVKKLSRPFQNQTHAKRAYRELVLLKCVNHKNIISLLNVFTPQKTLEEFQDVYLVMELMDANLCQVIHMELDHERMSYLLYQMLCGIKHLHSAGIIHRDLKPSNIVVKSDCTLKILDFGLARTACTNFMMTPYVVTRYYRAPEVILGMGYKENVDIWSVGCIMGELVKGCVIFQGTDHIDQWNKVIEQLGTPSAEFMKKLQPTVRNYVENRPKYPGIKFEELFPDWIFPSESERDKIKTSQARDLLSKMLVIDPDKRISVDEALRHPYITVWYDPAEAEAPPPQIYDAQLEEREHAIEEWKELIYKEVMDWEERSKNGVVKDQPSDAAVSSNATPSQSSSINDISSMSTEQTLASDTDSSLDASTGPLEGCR

COc1cc(O)c(CC=C(C)C)c(O)c1C(=O)/C=C/c1ccc(O)cc1 [XANTHOHUMOL]
active: T98G [2] Dose-dependent effect | T98G [7] | T98G [9] | T98G [12] | T98G [13] | U-87 MG [15] | [18] | T98G [20] | [23]
Non-toxic: [6]
inactive: [1] | T98G [3] | T98G [4] | U-87 MG [5] | T98G [8] | T98G [10] | [11] | T98G [14] | T98G [16] | T98G [17] | [21] | T98G [22]
50%: T98G [19]
